Assay results from ChEMBL document CHEMBL1121927, “Adriamycin analogues. Novel anomeric ribofuranoside analogues of daunorubicin” (1982).

Legend:
L1210 [1] = experiment: Increase in life span of treated animals relative to untreated controls expressed in murine L1210 leukemia at a dose of 50.6 mg/kg x4 after ip injection.; format: functional; conditions: Mus musculus, route intraperitoneal
Method in brief: (§1)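 Mice implanted ip with 10⁵ L1210 leukemia cells on day 0. Treatment given ip once daily on days 1-4. Read-out is % ILS, the increase in life span of treated animals relative to untreated controls.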

CCRF-CEM = experiment: Inhibitory activity of compound against CCRF-CEM cells,a lymphoblastic leukemic of human origin propagated in suspension culture.; format: functional; conditions: read-out: ID50 (the source's name)
Nucleic Acid = experiment: Compound was tested for the extent of DNA binding in calf thymus at pH 7 TRIS buffer.; format: nucleic-acid assay; conditions: Bos taurus
Method in brief: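 Spectral shift method with calf thymus DNA in Tris buffer, pH 7.0, at a drug/DNA molar ratio of 0.1. Binding extent is taken as the ratio of the absorbance of the drug–DNA mixture to that of drug alone at 480 nm.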

L1210 [2] = experiment: Increase in life span of treated animals relative to untreated controls expressed in murine L1210 leukemia at a dose of 70 mg/kg x4 after ip injection.; format: functional; conditions: Mus musculus, route intraperitoneal; method in brief: as §1
L1210 [3] = experiment: Increase in life span of treated animals relative to untreated controls expressed in murine L1210 leukemia at a dose of 90 mg/kg x4 after ip injection.; format: functional; conditions: Mus musculus, route intraperitoneal; method in brief: as §1
L1210 [4] = experiment: Increase in life span of treated animals relative to untreated controls expressed in murine L1210 leukemia at a dose of 45 mg/kg x4 after ip injection.; format: functional; conditions: Mus musculus, route intraperitoneal; method in brief: as §1
L1210 [5] = experiment: Increase in life span of treated animals relative to untreated controls expressed in murine L1210 leukemia at a dose of 15 mg/kg x4 after ip injection.; format: functional; conditions: Mus musculus, route intraperitoneal; method in brief: as §1
L1210 [6] = experiment: Increase in life span of treated animals relative to untreated controls expressed in murine L1210 leukemia at a dose of 4 mg/kg x4 after ip injection.; format: functional; conditions: Mus musculus, route intraperitoneal; method in brief: as §1
L1210 [7] = experiment: Increase in life span of treated animals relative to untreated controls expressed in murine L1210 leukemia at a dose of 50 mg/kg x4 after ip injection; curative; format: functional, organism-based; parameters: dose 50 mg/kg; conditions: Mus musculus

| Compound | IC50 (CCRF-CEM) | Extent of DNA binding (Nucleic Acid) | further results |
| --- | --- | --- | --- |
| COc1cccc2c1C(=O)c1c(O)c3c(c(O)c1C2=O)C[C@@](O)(C(C)=O)C[C@@H]3O[C@@H]1O[C@H](C)[C@@H](N)[C@H]1O | 210 nM | 0.86 | ILS at 50.6 mg/kg (L1210 [1]): 55% |
| COc1cccc2c1C(=O)c1c(O)c3c(c(O)c1C2=O)C[C@@](O)(C(C)=O)C[C@@H]3O[C@@H]1O[C@H](C)[C@@H](NC(=O)C(F)(F)F)[C@H]1O | 1080 nM |  | ILS at 70 mg/kg (L1210 [2]): 66% |
| COc1cccc2c1C(=O)c1c(O)c3c(c(O)c1C2=O)C[C@@](O)(C(C)=O)C[C@@H]3O[C@@H]1O[C@H](CO)[C@@H](O)[C@H](O)[C@H]1N | 3040 nM | 0.82 | ILS at 90 mg/kg (L1210 [3]): 60% |
| COc1cccc2c1C(=O)c1c(O)c3c(c(O)c1C2=O)C[C@@](O)(C(C)=O)C[C@@H]3O[C@H]1O[C@H](C)[C@@H](NC(=O)C(F)(F)F)[C@H]1O | 890 nM |  | ILS at 45 mg/kg (L1210 [4]): 55% |
| COc1cccc2c1C(=O)c1c(O)c3c(c(O)c1C2=O)C[C@@](O)(C(C)=O)C[C@@H]3O[C@H]1O[C@H](C)[C@@H](N)[C@H]1O | 280 nM | 0.8 | ILS at 15 mg/kg (L1210 [5]): 22% |
| COc1cccc2c1C(=O)c1c(O)c3c(c(O)c1C2=O)C[C@@](O)(C(=O)CO)C[C@@H]3O[C@H]1C[C@H](N)[C@H](O)[C@H](C)O1 [DOXORUBICIN] | 66 nM | 0.62 | ILS at 4 mg/kg (L1210 [6]): 66% |
| CCCCC(=O)OCC(=O)[C@]1(O)Cc2c(O)c3c(c(O)c2[C@@H](OC2CC(NC(=O)C(F)(F)F)C(O)C(C)O2)C1)C(=O)c1c(OC)cccc1C3=O (some centres undefined) | 240 nM | 0.96 | ILS (L1210 [7]): Curative |
